Screening data from PubChem BioAssay.
HKDC1 inhibitor – HKDC1 (human) hexokinase inhibition. Q2TB90. recombinant HKDC1, G6PDH/diaphorase resazurin coupled fluorescence. inhibition, % at 20 µM. 340,000 tested, 0.16% active. AID 493160;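 active means inhibition above about 35% when tested at 20 µM, limit read from the data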;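 further: plate controls were DMSO wells with enzyme for no effect and DMSO wells lacking enzyme for full effect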
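Test system: recombinant HKDC1 (HK5) hexokinase enzyme, produced in-house / Doses: 20 µM test compound, 1% DMSO / Timing: 90 min, room temperature / Detection: G6PDH/diaphorase-coupled fluorescence, 1 mM NADP, 100 µM resazurin, 525/613 nm / Control set: DMSO wells with and without enzyme mix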
ATG4B inh – blocks human ATG4B protease cleavage of LC3 substrate. Q9Y4P1. ATG4B cleavage of LC3-PLA2, NBD-HPC fluorescence, 1 h. inhibition, % at 8.33 µM. 340,000 tested, 0.51% active. AID 504462; in the data active means inhibition above about 40%
PKA-R1A act – PKA-R1A complex activation. P00514+P68181. PKA-R1A dissociation, Cy5-IP20 fluorescence polarization; scaled: DMSO 0%, 113 µM cGMP 100%. activation, % at 11.4 µM. 340,000 tested, 0.083% active;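 active means percent activation above the mean of all tested compounds plus 3 SD, cut at about 19% in these data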;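 further: higher means more PKAc released from R1A so a rise in polarization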
PfG6PD inh – PfG6PD (Plasmodium falciparum) enzyme inhibition; PfGluPho enzyme, NADPH resazurin-diaphorase fluorescence; inhibition, % at 20 µM; 350,000 tested, 0.78% active; AID 504690;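 active means inhibition reaching at least a set limit at 20 µM in the primary screen, cut at about 59% in these data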;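 further: 0% = DMSO wells with substrate and 100% = DMSO wells lacking glucose-6-phosphate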
PKA-R2B act – activators of human PKA-R2B complex; P22694+P31323; PKA-R2B holoenzyme dissociation, Cy5-IP20 fluorescence polarization; R2B truncated from residue 108, S112A mutant; 0% DMSO only, 100% 113 µM cGMP; activation, % at 11.4 µM; 340,000 tested, 0.079% active; AID 504700;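 active means activation above a cutoff set at the mean over all compounds plus 3 SD, cut at about 18% in these data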;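 further: higher means more holoenzyme dissociation and a rise in polarization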
T cell modulator – T cell immune modulators affecting CD8 T cell-vesicle binding. 2C CD8+ T cell-vesicle binding, flow cytometry; stronger effect = lower value. response (vesicle binding), % at 7 µM. 330,000 tested, 0.068% active;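 active means response, share of CD8 T cells binding vesicles, and their 90th percentile fluorescence all below set limits, cut at about 80% in these data, passing the limit was not always enough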;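 further: values below 100% mean blocked vesicle binding to the CD8+ T cells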
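Assay system: 2C TCR transgenic mouse naive CD8+ T cells, MACS-purified | Read-out: CD8+ gate FL2 mean fluorescence as % of same-row positive control | Signal: High-throughput flow cytometry with anti-B7-1 and anti-CD8 staining | Timing: Binding step 1.5 h, 37 °C, antibody labelling 20 min, ice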
PfG6PD confirm – PfG6PD inhibition, single-dose confirmed; shares compounds with PfG6PD inh; recombinant PfGluPho, NADPH-diaphorase-resazurin fluorescence; inhibition, % at 20 µM; 2,400 tested, 34% active; AID 504753;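 active means inhibition of at least 50% at 20 µM in any single replicate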;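 further: 0% = DMSO with substrate and 100% = DMSO lacking glucose-6-phosphate substrate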
Diaphorase 10uM – diaphorase inhibition or oxidation at 10 uM NADPH | shares compounds with PfG6PD inh | diaphorase-coupled resazurin reduction, fluorescence, NADPH 10 uM | inhibition, % at 20 µM | 820 tested, 39% active | AID 504862;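 active means average inhibition reaching 50% or more with the compound at 20 µM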;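 further: resorufin red fluorescence formed as diaphorase reduces resazurin using NADPH; 0% = DMSO with enzyme and 100% = DMSO without enzyme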
Diaphorase 30uM – diaphorase inhibition or oxidation at 30 uM NADPH | shares compounds with PfG6PD inh | Diaphorase/resazurin coupled assay, resorufin fluorescence | inhibition, % at 20 µM | 820 tested, 29% active;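 active means inhibition averaging 50% or more, tested at 20 µM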;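 further: 0% = DMSO with enzyme and 100% = DMSO wells lacking diaphorase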
R2B FP artifact – counter-screen for PKA-R2B activators: fluorescence polarization artifacts; shares compounds with PKA-R2B act; FP artifact counterscreen; activation, % at 11.4 µM; 270 tested, 6% active; in the data active means activation above about 20%;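 further: Cy5 labelled IP20 peptide probe with compound but no PKA protein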
PKA-R2B act conf – confirmation of human PKA-R2B complex activators. shares compounds with PKA-R2B act. fluorescence polarization, activation. activation, % at 11.4 µM. 270 tested, 9% active. AID 504797; in the data active means activation above about 19%
* = called active by the depositor; i = inactive; . = not tested or not shown. Sampled rows, rich in hits. Any-hit rate of the full collection: about 1.6%.

SMILES	HKDC1 inhibitor	ATG4B inh	PKA-R1A act	PfG6PD inh	PKA-R2B act	T cell modulator	R2B FP artifact	PKA-R2B act conf	others
CC(NC(=O)Cc1ccc(F)cc1)c1ccc(F)cc1 (stereo not drawn)	4	-2	2	-3	19*	534	1	6
CCN(CC)S(=O)(=O)c1ccc(O)c(NC(=O)COc2ccc(S(=O)(=O)N3CCOCC3)cc2)c1	1	-11	-3	48	-13	.	.	.
O=C(CCCOc1ccccc1)N1CCc2ccccc2C1	0	15	-4	12	4	690	.	.
CCNC(=S)NNc1nc(N2CCOCC2)nc(N2CCOCC2)n1	-4	-6	-10	3	19*	92	1	1
CCCN(CCC)CCNc1c(NC2CCN(C(=O)OCC)CC2)c(=O)c1=O	0	-4	2	-13	-5	644	.	.
COC(=O)c1cc(S(=O)(=O)Nc2ccc(C)cn2)c[nH]1	-5	1	-5	-8	10	382	.	.
CCOc1ccc(/C=C/[N+](=O)[O-])c2ccccc12	32	3	3	64*	-7	530	.	.	PfG6PD confirm=10
Cc1cc(SCc2cccc([N+](=O)[O-])c2)nc(=O)[nH]1	-2	-10	-8	15	-3	634	.	.
Cc1cc(C)c(NS(=O)(=O)c2cccc3cccnc23)c(C)c1	-5	-3	-1	46	11	133	.	.	PfG6PD confirm=22
OCCN1CCN(c2nc(-c3ccccc3O)nc3ccccc23)CC1	2	-8	-5	5	-1	566	.	.
O=C(CNC(=O)c1ccccc1)Oc1cccc(Cl)c1	-2	-2	.	11	.	124	.	.
Cc1nn(CC(=O)OCC(=O)Nc2ccccc2[N+](=O)[O-])c(C)c1[N+](=O)[O-]	-1	-1	4	20	19*	162	-1	3
CCOC(=O)N1CCN(S(=O)(=O)N2CCCC(C(=O)NCc3cc(OC)ccc3OC)C2)CC1 (stereo not drawn)	.	.	-4	0	3	.	.	.
CCOc1ccc(NC(=O)CSc2nnnn2-c2ccc(C(N)=O)cc2)cc1	-4	-4	-13	7	21*	98	2	-1
COc1cc(C2C(C#N)=C(N)N(c3ccc(F)cc3)C3=C2S(=O)(=O)CC3)ccc1O (stereo not drawn)	14	-13	-5	25	-1	321	.	.
CCOc1c(Br)cc(/C=C(\C#N)C(=O)NC2CC2)cc1OC	0	-1	1	13	19*	233	4	2
CC1=NN(c2nc(-c3ccc(Cl)cc3)cs2)C(=O)C1	0	3	6	-9	20*	204	0	4
O=C(NC1CCCCC1)c1ccc(Br)o1	-2	2	-9	2	18*	177	-3	2
Cc1ccc(C(C)C)c(O)c1C(=O)O	-5	1	-4	-8	19*	.	5	2
Cc1ccccc1-c1ccc(C(=O)NCc2ccccc2)o1	-2	2	-10	3	-2	576	.	.
COc1ccc(Nc2nc3[nH]c(=O)cc(O)c3s2)cc1	3	-13	-6	42	-9	105	.	.
O=C(O)c1cccc(NC2=C(Cl)C(=O)c3ccccc3C2=O)c1	-17	-5	9	-16	22*	.	1	0
COc1ccc(-c2cc(-c3n[nH]c(=S)n3-c3cc(OC)ccc3OC)[nH]n2)cc1	3	-2	-8	59	-5	139	.	.	PfG6PD confirm=23
CCCC(c1nnnn1CC(=O)OCC)N(Cc1cc2c(C)cc(C)cc2[nH]c1=O)C1CCCC1 (stereo not drawn)	6	-9	7	7	19*	410	4	-1
CCn1c(=O)c(C(=O)NNS(=O)(=O)c2ccc(Cl)cc2)c(O)c2ccccc21	-1	1	-2	-19	18*	169	-3	-2
SMILES	HKDC1 inhibitor	ATG4B inh	PKA-R1A act	PfG6PD inh	PKA-R2B act	T cell modulator	R2B FP artifact	PKA-R2B act conf	others
O=C(CN1C(=O)CSc2ccc(S(=O)(=O)N3CCOCC3)cc21)NCc1ccc(F)cc1	-6	-2	-4	2	-1	151	.	.
O=C(Nc1ccc(Cl)cn1)c1cccc(S(=O)(=O)N2CCCCCC2)c1	.	.	4	11	20*	.	2	-2
Cc1noc(C)c1S(=O)(=O)N1CCCN(C(=O)/C=C/c2ccccc2F)CC1	0	-16	2	4	-1	822	.	.
CCCCCn1c(=O)c(C(=O)OCC)c(O)c2ccccc21	-2	-2	-13	23	3	260	.	.
CC(C)c1ccc(NC2CCCN(C(=O)c3cnsn3)C2)cc1 (stereo not drawn)	8	25	3	20	2	250	.	.
Cc1cc2nc3c(=O)[nH]c(=O)[nH]c3nc2c([N+](=O)[O-])c1N	26	-7	-3	50	12	.	.	.	PfG6PD confirm=40
Cc1ccc(Cn2c(CN3CC(C)OC(C)C3)nc3c2c(=O)n(C)c(=O)n3C)cc1 (stereo not drawn)	2	-10	-6	3	19*	510	3	1
Cn1nc(C(F)(F)F)c(C(=O)Nc2ccc(F)cc2)c1Cl	-11	4	-1	9	20*	456	-2	2
O=C(CSc1cccc2cccnc12)N/N=C/c1ccc(F)cc1	9	-13	-12	85*	-14	i	.	.	PfG6PD confirm=65*;Diaphorase 10uM=61*;Diaphorase 30uM=54*
Cn1cnc(S(=O)(=O)Nc2cc(C(F)(F)F)ccc2N2CCOCC2)c1	-8	-1	-4	-4	20*	182	1	-1
COCCN1C=C2C(=O)C(C)(OC(=O)CCC(=O)OC)C(=O)C=C2C=C1C1CC1 (stereo not drawn)	17	-1	0	57	20*	698	2	-3
COc1ccc(-n2c(N)c(C(=O)NCc3ccco3)sc2=S)cc1	-3	-3	0	48	1	358	.	.
